Experimental data: ChEMBL document CHEMBL1148770, “Conformation-activity relationship of neuropeptide S and some structural mutants: helicity affects their interaction with the receptor” (J Med Chem, 2007)
Square brackets hold non-standard residues; d marks the D form. Peptide text beside a SMILES is read from it. Aib = CC(C)(N)C(=O)O

Assays:
Assay type in all cases: functional, cell-based
[1] = biological target: T1, Neuropeptide S receptor (Mus musculus) (UniProt Q8BZP8); experiment: Agonist activity at mouse recombinant NPSR expressed in HEK293 cells assessed as calcium mobilization relative to baseline
T1 sequence (whole entry): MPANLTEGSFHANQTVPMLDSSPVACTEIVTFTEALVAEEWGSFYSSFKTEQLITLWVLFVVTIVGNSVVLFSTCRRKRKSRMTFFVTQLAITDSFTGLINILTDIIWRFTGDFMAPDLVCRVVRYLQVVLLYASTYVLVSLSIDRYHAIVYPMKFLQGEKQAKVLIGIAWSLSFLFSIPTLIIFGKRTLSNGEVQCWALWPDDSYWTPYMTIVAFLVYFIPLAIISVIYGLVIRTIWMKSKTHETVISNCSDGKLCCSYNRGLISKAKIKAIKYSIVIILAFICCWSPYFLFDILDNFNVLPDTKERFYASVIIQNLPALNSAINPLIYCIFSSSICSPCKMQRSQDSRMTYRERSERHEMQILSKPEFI
Method in brief: (§1)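 HEK293 cells stably expressing mouse NPSR, grown in DMEM/10% FBS/2 mM glutamine/hygromycin at 37 °C, 5% CO2. Seeded 50,000 cells/well on poly-D-lysine; next day loaded 30 min at 37 °C with 3 µM Fluo-4 AM, 2.5 mM probenecid, 0.01% pluronic acid. Read in HBSS/20 mM HEPES/probenecid/Brilliant Black at ≈22 °C on FlexStation; peak fluorescence change as % baseline; logistic fit; ≥4 experiments in duplicate.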

Neuropeptide S receptor [2] = biological target: T2, Neuropeptide S receptor (Mus musculus, UniProt Q8BZP8); experiment: Agonist activity at mouse recombinant NPSR expressed in HEK293 cells assessed as calcium mobilization; method in brief: as §1
T2 sequence (Q8BZP8 whole entry): T1 sequence (whole entry)

Neuropeptide S receptor [3] = biological target: T2, Neuropeptide S receptor; experiment: Antagonist activity at mouse NPSR expressed in HEK293 cells assessed as inhibition of 10 nM hNPS-induced calcium mobilization
Method in brief: (§2)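 Mouse NPSR stably expressed in HEK293 cells, grown with hygromycin, then plated at 50 000 cells/well. Next day, cells were loaded for 30 min at 37 °C with 3 µM Fluo-4 AM, 2.5 mM probenecid and 0.01% pluronic acid. The assay buffer was HBSS with 20 mM HEPES, probenecid and 500 µM Brilliant Black. Fluorescence was read at about 22 °C. pIC50 came from a logistic fit of peak fluorescence (% of baseline). At least four experiments, each in duplicate.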

Neuropeptide S receptor [4] = biological target: T2, Neuropeptide S receptor; experiment: Antagonist activity at mouse NPSR expressed in HEK293 cells assessed as inhibition of 100 nM hNPS-induced calcium mobilization; method in brief: as §2

SMILES	Emax [1]	EC50 (Neuropeptide S receptor [2])	IC50 (Neuropeptide S receptor [3])	IC50 (Neuropeptide S receptor [4])
CSCC[C@H](NC(=O)[C@@H](C)NC(=O)[C@@H](NC(=O)CNC(=O)[C@@H](NC(=O)CNC(=O)[C@H](CC(N)=O)NC(=O)[C@H](CCCNC(=N)N)NC(=O)[C@H](Cc1ccccc1)NC(=O)[C@@H](N)CO)C(C)C)[C@@H](C)O)C(=O)N[C@@H](CCCCN)C(=O)N[C@@H](CCCCN)C(=O)N[C@H](C(=O)N[C@@H](CO)C(=O)N[C@@H](Cc1ccccc1)C(=O)N[C@@H](CCC(N)=O)C(=O)N[C@@H](CCCNC(=N)N)C(=O)N[C@@H](C)C(=O)N[C@@H](CCCCN)C(=O)N[C@@H](CO)C(=O)O)[C@@H](C)O	172%	21.4 nM	–	–
CSCC[C@H](NC(=O)CNC(=O)[C@@H](NC(=O)CNC(=O)[C@@H](NC(=O)[C@@H](C)NC(=O)[C@H](CC(N)=O)NC(=O)[C@H](CCCNC(=N)N)NC(=O)[C@H](Cc1ccccc1)NC(=O)[C@@H](N)CO)C(C)C)[C@@H](C)O)C(=O)N[C@@H](CCCCN)C(=O)N[C@@H](CCCCN)C(=O)N[C@H](C(=O)N[C@@H](CO)C(=O)N[C@@H](Cc1ccccc1)C(=O)N[C@@H](CCC(N)=O)C(=O)N[C@@H](CCCNC(=N)N)C(=O)N[C@@H](C)C(=O)N[C@@H](CCCCN)C(=O)N[C@@H](CO)C(=O)O)[C@@H](C)O (H-SFRN[dA]VGTGMKKTSFQRAKS-OH)	90%	28.2 nM	–	–
CSCC[C@H](NC(=O)CNC(=O)[C@@H](NC(=O)CNC(=O)[C@@H](NC(=O)[C@H](C)NC(=O)[C@H](CC(N)=O)NC(=O)[C@H](CCCNC(=N)N)NC(=O)[C@H](Cc1ccccc1)NC(=O)[C@@H](N)CO)C(C)C)[C@@H](C)O)C(=O)N[C@@H](CCCCN)C(=O)N[C@@H](CCCCN)C(=O)N[C@H](C(=O)N[C@@H](CO)C(=O)N[C@@H](Cc1ccccc1)C(=O)N[C@@H](CCC(N)=O)C(=O)N[C@@H](CCCNC(=N)N)C(=O)N[C@@H](C)C(=O)N[C@@H](CCCCN)C(=O)N[C@@H](CO)C(=O)O)[C@@H](C)O (H-SFRNAVGTGMKKTSFQRAKS-OH)	178%	24.5 nM	–	–
CSCC[C@H](NC(=O)[C@H](C)NC(=O)[C@@H](NC(=O)CNC(=O)[C@@H](NC(=O)CNC(=O)[C@H](CC(N)=O)NC(=O)[C@H](CCCNC(=N)N)NC(=O)[C@H](Cc1ccccc1)NC(=O)[C@@H](N)CO)C(C)C)[C@@H](C)O)C(=O)N[C@@H](CCCCN)C(=O)N[C@@H](CCCCN)C(=O)N[C@H](C(=O)N[C@@H](CO)C(=O)N[C@@H](Cc1ccccc1)C(=O)N[C@@H](CCC(N)=O)C(=O)N[C@@H](CCCNC(=N)N)C(=O)N[C@@H](C)C(=O)N[C@@H](CCCCN)C(=O)N[C@@H](CO)C(=O)O)[C@@H](C)O	164%	23.4 nM	–	–
CSCC[C@H](NC(=O)CNC(=O)[C@@H](NC(=O)CNC(=O)[C@@H](NC(=O)CNC(=O)[C@H](CC(N)=O)NC(=O)[C@H](CCCNC(=N)N)NC(=O)[C@H](Cc1ccccc1)NC(=O)[C@H](C)N)C(C)C)[C@@H](C)O)C(=O)N[C@@H](CCCCN)C(=O)N[C@@H](CCCCN)C(=O)N[C@H](C(=O)N[C@@H](CO)C(=O)N[C@@H](Cc1ccccc1)C(=O)N[C@@H](CCC(N)=O)C(=O)N[C@@H](CCCNC(=N)N)C(=O)N[C@@H](C)C(=O)N[C@@H](CCCCN)C(=O)N[C@@H](CO)C(=O)O)[C@@H](C)O (H-AFRNGVGTGMKKTSFQRAKS-OH)	182%	26.3 nM	–	–
CSCC[C@H](NC(=O)CNC(=O)[C@@H](NC(=O)[C@@H](C)NC(=O)[C@@H](NC(=O)CNC(=O)[C@H](CC(N)=O)NC(=O)[C@H](CCCNC(=N)N)NC(=O)[C@H](Cc1ccccc1)NC(=O)[C@@H](N)CO)C(C)C)[C@@H](C)O)C(=O)N[C@@H](CCCCN)C(=O)N[C@@H](CCCCN)C(=O)N[C@H](C(=O)N[C@@H](CO)C(=O)N[C@@H](Cc1ccccc1)C(=O)N[C@@H](CCC(N)=O)C(=O)N[C@@H](CCCNC(=N)N)C(=O)N[C@@H](C)C(=O)N[C@@H](CCCCN)C(=O)N[C@@H](CO)C(=O)O)[C@@H](C)O	164%	23.4 nM	–	–
CSCC[C@H](NC(=O)CNC(=O)[C@@H](NC(=O)CNC(=O)[C@@H](NC(=O)C(C)(C)NC(=O)[C@H](CC(N)=O)NC(=O)[C@H](CCCNC(=N)N)NC(=O)[C@H](Cc1ccccc1)NC(=O)[C@@H](N)CO)C(C)C)[C@@H](C)O)C(=O)N[C@@H](CCCCN)C(=O)N[C@@H](CCCCN)C(=O)N[C@H](C(=O)N[C@@H](CO)C(=O)N[C@@H](Cc1ccccc1)C(=O)N[C@@H](CCC(N)=O)C(=O)N[C@@H](CCCNC(=N)N)C(=O)N[C@@H](C)C(=O)N[C@@H](CCCCN)C(=O)N[C@@H](CO)C(=O)O)[C@@H](C)O (H-SFRN[Aib]VGTGMKKTSFQRAKS-OH)	65%	191 nM	537 nM	1620 nM
CSCC[C@H](NC(=O)CNC(=O)[C@@H](NC(=O)CNC(=O)[C@@H](NC(=O)CNC(=O)[C@H](CC(N)=O)NC(=O)[C@H](CCCNC(=N)N)NC(=O)[C@H](Cc1ccccc1)NC(=O)C(C)(C)N)C(C)C)[C@@H](C)O)C(=O)N[C@@H](CCCCN)C(=O)N[C@@H](CCCCN)C(=O)N[C@H](C(=O)N[C@@H](CO)C(=O)N[C@@H](Cc1ccccc1)C(=O)N[C@@H](CCC(N)=O)C(=O)N[C@@H](CCCNC(=N)N)C(=O)N[C@@H](C)C(=O)N[C@@H](CCCCN)C(=O)N[C@@H](CO)C(=O)O)[C@@H](C)O (H-[Aib]FRNGVGTGMKKTSFQRAKS-OH)	184%	6.76 nM	–	–
CSCC[C@H](NC(=O)C(C)(C)NC(=O)[C@@H](NC(=O)CNC(=O)[C@@H](NC(=O)CNC(=O)[C@H](CC(N)=O)NC(=O)[C@H](CCCNC(=N)N)NC(=O)[C@H](Cc1ccccc1)NC(=O)[C@@H](N)CO)C(C)C)[C@@H](C)O)C(=O)N[C@@H](CCCCN)C(=O)N[C@@H](CCCCN)C(=O)N[C@H](C(=O)N[C@@H](CO)C(=O)N[C@@H](Cc1ccccc1)C(=O)N[C@@H](CCC(N)=O)C(=O)N[C@@H](CCCNC(=N)N)C(=O)N[C@@H](C)C(=O)N[C@@H](CCCCN)C(=O)N[C@@H](CO)C(=O)O)[C@@H](C)O (H-SFRNGVGT[Aib]MKKTSFQRAKS-OH)	190%	10.2 nM	–	–
CSCC[C@H](NC(=O)CNC(=O)[C@@H](NC(=O)CNC(=O)[C@@H](NC(=O)CNC(=O)[C@H](CC(N)=O)NC(=O)[C@H](CCCNC(=N)N)NC(=O)[C@H](Cc1ccccc1)NC(=O)[C@@H](N)CO)C(C)C)[C@@H](C)O)C(=O)N[C@@H](CCCCN)C(=O)N[C@@H](CCCCN)C(=O)N[C@@H](C)C(=O)N[C@@H](CO)C(=O)N[C@@H](Cc1ccccc1)C(=O)N[C@@H](CCC(N)=O)C(=O)N[C@@H](CCCNC(=N)N)C(=O)N[C@@H](C)C(=O)N[C@@H](CCCCN)C(=O)N[C@@H](CO)C(=O)O (H-SFRNGVGTGMKKASFQRAKS-OH)	172%	19.1 nM	–	–
